Experimental data published in ChEMBL document CHEMBL1131203, “Second generation "peptoid" CCK-B receptor antagonists: identification and development of N-(adamantyloxycarbonyl)-alpha-methyl-(R)-tryptophan derivative (CI-1015) with an improved pharmacokinetic profile” (J Med Chem, 1998).
Blank lines part the entries; values can stand above or below the compound they belong to. Active and inactive are the calls of the source. No cut-off for these calls is given here.

Legend:
[1] = Pharmacokinetic parameter tmax was evaluated in saline solution at a dose of 20 mg/kg orally; type: ADME, organism-based; parameters: dose 20 mg/kg, route oral; details: in vivo, po
Outline: (§1)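 Fasted male Wistar rats, groups of 3–4, given a single oral 20 mg/kg dose in the stated vehicle. Heparinized plasma was collected from an implanted jugular-vein cannula at serial times out to 24 h, kept frozen, and assayed by validated HPLC-fluorescence. Cmax, tmax, AUC(0–∞) and terminal t1/2 were obtained by noncompartmental analysis. Values are means (%RSD).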

Mus musculus [2] = assay: Concentration in forebrain after intravenous injection evaluated after 20 min. at a dose of 10 mg/kg; type: functional
Outline: (§2)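 Ex vivo binding: mice were dosed iv with compound or vehicle, given either as saline or as 10% EtOH–60% propylene glycol–30% saline. Forebrains were taken at 5, 10 or 20 min, homogenized in HEPES buffer with bacitracin at pH 7.2, and incubated with 50 pM [125I]BH-CCK8s for 2 h at 22 °C. After filtration, bound radioligand was gamma-counted and read against calibration curves prepared in vehicle tissue. Detection limit was about 1 pmol/forebrain. n = 3–13.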

[3] = Pharmacokinetic parameter AUC was evaluated in Hp-beta-CD solution; type: ADME; outline: as §1
[4] = Maximum plasma concentration was evaluated in Hp-beta-CD solution at a dose of 20 mg/kg orally; type: ADME, organism-based; parameters: dose 20 mg/kg, route oral; details: po; outline: as §1
[5] = Absolute oral bioavailability was evaluated in saline solution at a dose of 20 mg/kg orally; type: ADME, organism-based; details: eutheria, in vivo
Outline: (§3)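 Fasted male Wistar rats, groups of 3–4, given a single 20 mg/kg dose po or iv in the stated vehicle. Heparinized plasma was drawn from a jugular-vein cannula at serial times out to 24 h and assayed by validated HPLC-fluorescence. Absolute bioavailability is the dose-normalized ratio of AUC after po dosing to AUC after iv dosing.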

Mus musculus [6] = assay: Concentration in forebrain after intravenous injection evaluated after 10 min. at a dose of 10 mg/kg; Below low level of detection; type: functional, organism-based; parameters: dose 10 mg/kg; outline: as §2
[7] = Pharmacokinetic parameter tmax was evaluated in Hp-beta-CD solution at a dose of 20 mg/kg orally; type: ADME, organism-based; parameters: dose 20 mg/kg, route oral; details: in vivo, po; outline: as §1
[8] = Pharmacokinetic parameter AUC was evaluated in saline solution at a dose of 20 mg/kg orally; type: ADME, organism-based; parameters: dose 20 mg/kg, route oral; details: in vivo, po; outline: as §1
Mus musculus [9] = assay: Concentration in forebrain after intravenous injection evaluated after 5 min. at a dose of 10 mg/kg; type: functional; outline: as §2
[10] = Absolute oral bioavailability was evaluated in Hp-beta-CD solution at a dose of 20 mg/kg orally; type: ADME, organism-based; details: eutheria, in vivo; outline: as §3
[11] = Maximum plasma concentration was evaluated in saline solution at a dose of 20 mg/kg orally; type: ADME, organism-based; parameters: dose 20 mg/kg, route oral; details: po; outline: as §1
[12] = Pharmacokinetic parameter half-life was evaluated in 100% PEG solution; type: ADME, organism-based; details: in vivo; outline: as §1
Mus musculus [13] = assay: Concentration in forebrain after intravenous injection evaluated after 5 min. at a dose of 1 mg/kg; type: functional; outline: as §2
[14] = Pharmacokinetic parameter half-life was evaluated in HP-beta-CD solution at a dose of 20 mg/kg orally; type: ADME, organism-based; parameters: dose 20 mg/kg, route oral; details: in vivo, po; outline: as §1
[15] = molecular target: T1, Cholecystokinin receptor type A (Rattus norvegicus, UniProt P30551); assay: Inhibitory concentration against radioligand [125I]Bolton-Hunter labeled CCK-8 to cholecystokinin type A receptor in the rat pancreas
T1 sequence (P30551 whole entry): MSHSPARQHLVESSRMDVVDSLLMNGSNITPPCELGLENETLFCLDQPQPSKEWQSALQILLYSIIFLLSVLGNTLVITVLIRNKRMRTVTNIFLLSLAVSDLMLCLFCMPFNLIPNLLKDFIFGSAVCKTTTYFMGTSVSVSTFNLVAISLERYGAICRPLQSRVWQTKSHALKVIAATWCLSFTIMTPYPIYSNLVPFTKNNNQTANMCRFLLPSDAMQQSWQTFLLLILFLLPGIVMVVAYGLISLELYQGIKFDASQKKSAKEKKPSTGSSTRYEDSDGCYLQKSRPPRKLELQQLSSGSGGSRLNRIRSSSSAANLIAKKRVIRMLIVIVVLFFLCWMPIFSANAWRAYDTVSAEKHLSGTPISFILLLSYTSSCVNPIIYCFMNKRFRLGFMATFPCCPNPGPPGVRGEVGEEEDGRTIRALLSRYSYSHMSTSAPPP

[16] = Pharmacokinetic parameter AUC was evaluated in 100% PEG solution at a dose of 20 mg/kg orally; type: ADME, organism-based; parameters: dose 20 mg/kg, route oral; details: in vivo, po; outline: as §1
Mus musculus [17] = assay: Concentration in forebrain after intravenous injection evaluated after 20 min. at a dose of 1 mg/kg; type: functional; outline: as §2
[18] = Pharmacokinetic parameter AUC was evaluated in DMA:H2O solution at a dose of 20 mg/kg orally; type: ADME, organism-based; parameters: dose 20 mg/kg, route oral; details: in vivo, po; outline: as §1
[19] = Pharmacokinetic parameter AUC was evaluated in HP-beta-CD solution at a dose of 20 mg/kg orally; type: ADME, organism-based; parameters: dose 20 mg/kg, route oral; details: in vivo, po; outline: as §1
[20] = Pharmacokinetic parameter tmax was evaluated in DMA:H2O solution at a dose of 20 mg/kg orally; type: ADME, organism-based; parameters: dose 20 mg/kg, route oral; details: in vivo, po; outline: as §1
[21] = Ratio of IC50 towards CCK-A receptor and CCK-B receptor
[22] = molecular target: T2, Gastrin/cholecystokinin type B receptor (Mus musculus, UniProt P56481); assay: Inhibitory concentration against radioligand [125I]Bolton-Hunter labeled CCK-8 to cholecystokinin type B receptor in the mouse cerebral cortex; type: tissue-based
T2 sequence (P56481 whole entry): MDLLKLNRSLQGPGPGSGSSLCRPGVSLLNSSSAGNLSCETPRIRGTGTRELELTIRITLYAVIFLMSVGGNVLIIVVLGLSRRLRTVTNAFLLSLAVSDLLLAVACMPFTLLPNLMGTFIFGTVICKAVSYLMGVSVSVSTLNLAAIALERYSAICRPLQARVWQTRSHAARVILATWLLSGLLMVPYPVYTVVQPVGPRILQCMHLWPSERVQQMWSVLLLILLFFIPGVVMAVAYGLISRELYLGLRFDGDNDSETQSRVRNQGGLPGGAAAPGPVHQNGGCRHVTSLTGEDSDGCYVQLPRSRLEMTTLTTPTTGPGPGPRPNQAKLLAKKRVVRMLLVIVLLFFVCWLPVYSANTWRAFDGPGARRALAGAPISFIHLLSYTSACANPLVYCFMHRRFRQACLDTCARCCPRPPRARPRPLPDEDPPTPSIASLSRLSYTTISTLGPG

[23] = Maximum plasma concentration was evaluated in DMA:H2O solution at a dose of 20 mg/kg orally; type: ADME, organism-based; parameters: dose 20 mg/kg, route oral; details: po; outline: as §1
[24] = Pharmacokinetic parameter tmax was evaluated in 100% PEG solution at a dose of 20 mg/kg orally; type: ADME, organism-based; parameters: dose 20 mg/kg, route oral; details: in vivo, po; outline: as §1
[25] = Maximum plasma concentration evaluated in 100% PEG solution at a dose of 20 mg/kg orally; type: ADME, organism-based; parameters: dose 20 mg/kg, route oral; details: po; outline: as §1
[26] = Absolute oral bioavailability evaluated in 0.5% methylcellulose suspentionat a dose of 20 mg/kg orally; type: ADME, organism-based; details: eutheria, in vivo; outline: as §3
[27] = Maximum plasma concentration evaluated in HP-beta-CD solution at a dose of 20 mg/kg orally; type: ADME, organism-based; parameters: dose 20 mg/kg, route oral; details: po; outline: as §1
[28] = Pharmacokinetic parameter tmax was evaluated in HP-beta-CD solution at a dose of 20 mg/kg orally; type: ADME, organism-based; parameters: dose 20 mg/kg, route oral; details: in vivo, po; outline: as §1
[29] = Absolute oral bioavailability was evaluated in 100% PEG solution at a dose of 20 mg/kg orally; type: ADME, organism-based; details: eutheria, in vivo; outline: as §3
[30] = Pharmacokinetic parameter half-life was evaluated in DMA:H2O solution at a dose of 20 mg/kg orally; type: ADME, organism-based; parameters: dose 20 mg/kg, route oral; details: in vivo, po; outline: as §1
[31] = Pharmacokinetic parameter AUC was evaluated in 0.5% methylcellulose suspension at a dose of 20 mg/kg orally; type: ADME, organism-based; parameters: dose 20 mg/kg, route oral; details: in vivo, po; outline: as §1
[32] = Maximum plasma concentration was evaluated in 0.5% methylcellulose suspension at a dose of 20 mg/kg orally; type: ADME, organism-based; parameters: dose 20 mg/kg, route oral; details: po; outline: as §1
[33] = Absolute oral bioavailability was evaluated in DMA:H2O solution at a dose of 20 mg/kg orally; type: ADME, organism-based; details: eutheria, in vivo; outline: as §3
Mus musculus [34] = assay: Concentration in forebrain after intravenous injection evaluated after 10 min. at a dose of 1 mg/kg; type: functional; outline: as §2
[35] = Pharmacokinetic parameter tmax evaluated in 0.5% methylcellulose suspension at a dose of 20 mg/kg orally; type: ADME, organism-based; parameters: dose 20 mg/kg, route oral; details: in vivo, po; outline: as §1
[36] = Oral bioavailability (dosed in HP-beta-CD solution) (dose 20 mg/kg p.o.); type: ADME, organism-based; details: eutheria, in vivo; outline: as §3

Tmax [1]: 2.3 h
AUC [3]: 2.3 ng·h/mL
Cmax [4]: 5 ng/mL
bioavailability [5]: 3.2%
Tmax [7]: 0.25 h
AUC [8]: 134 ng·h/mL
bioavailability [10]: < 1%
Cmax [11]: 32 ng/mL
Compound: C[C@](Cc1c[nH]c2ccccc12)(NC(=O)OC1[C@H]2C[C@@H]3C[C@@H](C[C@H]1C3)C2)C(=O)NC[C@H](NC(=O)CCC(=O)O)c1ccccc1 (stereo partly specified) [CI-988]
Brain level (Mus musculus [2]): 8 pmol/forebrain
Brain level (Mus musculus [6]): inactive
Brain level (Mus musculus [9]): 10 pmol/forebrain

half-life [12]: 1.1 h
half-life [14]: 1.5 h
IC50 [15]: 0.78 µM
AUC [16]: 886 ng·h/mL
AUC [18]: 890 ng·h/mL
AUC [19]: 1440 ng·h/mL
Tmax [20]: 1.2 h
Ratio [21]: 123
IC50 [22]: 0.0063 µM
Cmax [23]: 212 ng/mL
Tmax [24]: 2.8 h
Cmax [25]: 167 ng/mL
bioavailability [26]: 2%
Cmax [27]: 416 ng/mL
Tmax [28]: 0.9 h
bioavailability [29]: 9.6%
half-life [30]: 2.3 h
AUC [31]: 188 ng·h/mL
Cmax [32]: 42 ng/mL
bioavailability [33]: 9.6%
Tmax [35]: 2.9 h
bioavailability [36]: 16%
Compound: C[C@](Cc1c[nH]c2ccccc12)(NC(=O)OC1C2CC3CC(C2)CC1C3)C(=O)N[C@H](CO)Cc1ccccc1 (stereo partly specified)
Brain level (Mus musculus [13]): 40 pmol/forebrain
Brain level (Mus musculus [17]): 43 pmol/forebrain
Brain level (Mus musculus [34]): 68 pmol/forebrain
